Source: PubChem BioAssay
MT1-MMP act inh = blocks activation of human MT1-MMP; GFP/RFP ratio change, % at 20 µM; P50281; AID 651647; 0.061% of 360,000 active; HT1080 RFP-PRO-GFP cells, GFP/RFP ratio fluorescence, overnight; percent of plate control window, DMSO zero;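 active = GFP/RFP ratio change of at least 30% with cell ATP level not reduced by more than half and red fluorescence within 50% of control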
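Assay system: HT1080 cells carrying an RFP-PRO-GFP reporter | Dosing: Single dose of 20 µM compound, 1% DMSO final | Incubation: Cells overnight before dosing, compound overnight, 37 °C, 5% CO2 | Evaluation: GFP/RFP fluorescence ratio | Control set: DMSO and RFP-L50D-GFP cell wells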
SKN-1 block = blocks SKN-1 activity in C. elegans. C. elegans VP596 Pgst-4::GFP/RFP ratio, acrylamide-induced, 24 h. inhibition, % at 21.8 µM. 0.49% of 360,000 active. AID 624304;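 active = interference check ratio from 0.5 to 1.5 plus GFP to RFP signal ratio inhibition reaching or exceeding a fixed threshold, cut at about 30% in these data, passing the limit was not always enough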
TLR4 MyD88 comp = TLR4-MyD88 interaction inhibition in cells; O00206+Q99836; HeLa CL3-4 TLR4/MyD88 BLA complementation, FRET ratio; inhibition, % at 8.4 µM; 0.18% of 200,000 active; in the data active = inhibition above about 25%
NOD2 RIPK2 PPI = blocks binding of human NOD2 to RIPK2; O43353; CHO BLA complementation NOD2-RIPK2, CCF4 ratio; inhibition, % at 4.98 µM; 0.38% of 360,000 active; in the data active = inhibition above about 21%
TLR9-MyD88 inh = inhibitors of human TLR9-MyD88 binding. Q9NR96+Q99836. 0.21% of 340,000 active. CHO BLA complementation TLR9-MyD88, CCF4 FRET ratio. inhibition, % at 4.98 µM. AID 504734;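 active = inhibition above the mean over all tested compounds plus 3 SD, cut at about 21% in these data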
Target sequence (Q99836 whole entry, looked up): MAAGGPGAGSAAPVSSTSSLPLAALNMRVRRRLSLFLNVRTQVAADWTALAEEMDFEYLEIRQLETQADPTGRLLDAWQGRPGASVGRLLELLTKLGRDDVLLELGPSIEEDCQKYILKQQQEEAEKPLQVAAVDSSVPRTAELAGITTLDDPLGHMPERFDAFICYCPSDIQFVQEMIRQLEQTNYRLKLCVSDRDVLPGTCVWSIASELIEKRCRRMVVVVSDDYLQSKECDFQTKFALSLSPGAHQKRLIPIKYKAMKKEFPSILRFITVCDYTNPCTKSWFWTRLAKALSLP
Target sequence (Q9NR96 whole entry, looked up): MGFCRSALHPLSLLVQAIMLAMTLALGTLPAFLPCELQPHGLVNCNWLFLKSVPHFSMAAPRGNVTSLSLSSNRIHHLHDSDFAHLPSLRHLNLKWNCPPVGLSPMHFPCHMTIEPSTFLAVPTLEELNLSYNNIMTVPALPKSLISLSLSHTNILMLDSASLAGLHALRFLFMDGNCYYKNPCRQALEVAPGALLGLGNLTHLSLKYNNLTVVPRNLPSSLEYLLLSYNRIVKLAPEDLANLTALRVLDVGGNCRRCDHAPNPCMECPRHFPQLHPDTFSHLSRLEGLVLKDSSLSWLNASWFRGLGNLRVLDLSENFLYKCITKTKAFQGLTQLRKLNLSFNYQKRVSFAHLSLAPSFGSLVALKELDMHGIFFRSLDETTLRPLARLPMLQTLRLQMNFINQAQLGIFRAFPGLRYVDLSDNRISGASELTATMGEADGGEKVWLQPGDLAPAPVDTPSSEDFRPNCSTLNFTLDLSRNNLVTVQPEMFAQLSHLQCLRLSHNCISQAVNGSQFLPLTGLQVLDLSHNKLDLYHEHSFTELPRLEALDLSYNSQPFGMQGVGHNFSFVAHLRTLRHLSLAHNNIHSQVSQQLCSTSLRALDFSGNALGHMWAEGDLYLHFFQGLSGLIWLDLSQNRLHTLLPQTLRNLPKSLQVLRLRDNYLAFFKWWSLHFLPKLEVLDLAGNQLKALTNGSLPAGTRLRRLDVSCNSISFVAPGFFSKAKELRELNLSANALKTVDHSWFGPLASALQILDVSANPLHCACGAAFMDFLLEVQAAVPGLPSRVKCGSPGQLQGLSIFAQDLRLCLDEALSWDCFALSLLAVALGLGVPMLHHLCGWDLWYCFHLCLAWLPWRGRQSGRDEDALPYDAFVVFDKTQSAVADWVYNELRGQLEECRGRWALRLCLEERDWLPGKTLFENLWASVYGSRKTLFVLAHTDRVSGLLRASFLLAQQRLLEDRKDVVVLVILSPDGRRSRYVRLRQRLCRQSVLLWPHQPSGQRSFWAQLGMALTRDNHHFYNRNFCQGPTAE
NOD2-RIPK2 conf = confirmation of human NOD2-RIPK2 interaction inhibitors; shares compounds with NOD2 RIPK2 PPI; CHO cells, NOD2-RIPK2 BLA complementation, CCF4 FRET; inhibition, % at 4.98 µM; 70% of 1,200 active; AID 624370;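 active = mean inhibition across replicates above a set limit taken from the earlier primary screen, cut at about 21% in these data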
BLA counter = NOD2-RIPK2 counterscreen BLA reporter activity | shares compounds with NOD2 RIPK2 PPI | CHO BLA reporter, CCF4 FRET ratio | inhibition, % at 4.98 µM | 57% of 1,200 active | AID 624371;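 active = mean inhibition above the low-control mean inhibition plus three low-control SD, cut at about 11% in these data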
Hits are given with their value; - = inactive; . = not tested or not shown. Only some compounds are listed: those with a hit (about 0.99% of all), similar ones and a draw of the others.

SMILES	MT1-MMP act inh	SKN-1 block	TLR4 MyD88 comp	NOD2 RIPK2 PPI	TLR9-MyD88 inh	NOD2-RIPK2 conf	BLA counter
Cc1cccc(NC(=O)/C(C#N)=C/c2ccc[nH]2)c1C	-	-	.	-	-	.	.
COc1ccc(CNC(=O)c2cc(S(=O)(=O)N3CCCCC3)ccc2Cl)cc1OC	-	-	.	-	-	.	.
COC(=O)c1ccc(N2C(c3cc(OC)cc(OC)c3)=Cc3ccc(-c4ccc(C(N)=O)cc4)cc3C2CC(=O)C2CC2)cc1 (stereo not drawn)	-	-	.	34	.	36	59
CCOC(=O)c1c(-n2cnnn2)sc2c1CCCC2	-	-	.	-	-	.	.
Cc1c(C)n(CC(O)CN2CCCCCC2)c2ccccc12 (stereo not drawn)	-	-	-	-	-	.	.
COc1ccc(Nc2nnc(SCC(=O)N3CC(=O)Nc4ccccc43)s2)cc1	-	-	-	27	-	-	-
CC1=NNC(=O)/C1=C\c1cn(-c2ccccc2)nc1-c1cccs1	-	-	-	59.9	-	66.3	-
C=CCOc1ccc(C(=O)/C=C2/C(=O)Nc3ccccc32)cc1	-	-	.	25	-	-	-
O=C(CCCn1c(=S)[nH]c2cc3c(cc2c1=O)OCO3)NCc1ccco1	-	-	-	-	-	.	.
COc1ccc(NC(=O)CSc2nc3cccnc3n2C)cc1	-	-	-	32	-	-	-
O=C(Nc1c(Cl)cccc1Cl)c1cc(-c2ccco2)on1	-	-	.	-	-	.	.
CCN(CC)c1ccc(/C=C2\SC(=O)N(C(C)C)C2=O)o1	-	-	.	56	.	-	10
CCOC(=O)c1c(N2C(=O)C3C4C=CC(O4)C3C2=O)sc2c1CCCC2 (stereo not drawn)	-	-	-	22	-	-	-
Cc1ccc(Nc2nc(N)c([N+](=O)[O-])c(NCc3ccco3)n2)cc1	-	-	-	25	-	-	-
O=C1C(Cl)=C(NC(=O)c2ccccc2)C(=O)C(Cl)=C1NC(=O)c1ccccc1	-	-	.	54	-	68	37
O=S(=O)(c1cnc(Cl)c(Br)c1)N1CCc2ccccc21	-	-	.	27	-	35	-
OCC1OC(n2cnc3c(N4CCCCC4)ncnc32)C(O)C1O (stereo not drawn)	-	-	.	-	-	.	.
O=C(C[C@H]1CC[C@@H](NC(=O)C2CC2)[C@@H](CO)O1)NCc1ccccc1Cl	-	-	.	-	.	.	.
CC(C)(C)c1ccc(/C=C2\Oc3cc(O)ccc3C2=O)cc1	-	-	.	24	-	27	45
N#Cc1ccc(-c2nc3ccc(Cl)cn3c2Cc2ccccc2C(F)(F)F)cc1	-	-	.	-	.	.	.
Cc1ccc(SCC(=O)OCC(=O)N(C)C2CCS(=O)(=O)C2)cc1C (stereo not drawn)	-	-	.	-	-	.	.
CN(C)c1ccc(C(=O)c2ccccc2)cc1	-	-	-	-	-	.	.
COCOCCn1cc(CN2CCS(=O)(=O)N(Cc3ccc(-c4cccc(CO)c4)cc3)C(C(C)C)C2=O)nn1 (stereo not drawn)	-	-	.	-	-	.	.
O=C(NCc1ccc(Cl)cc1)c1cccc2c1C(=O)N(CC1CCCO1)C2 (stereo not drawn)	-	-	.	39	-	-	-
CCc1cc2c(=O)nc3n(c2s1)Cc1ccccc1/C3=C(/O)c1ccccc1Cl	-	-	-	31	-	-	-
SMILES	MT1-MMP act inh	SKN-1 block	TLR4 MyD88 comp	NOD2 RIPK2 PPI	TLR9-MyD88 inh	NOD2-RIPK2 conf	BLA counter
COc1cc(/C=C/c2cccc[n+]2C)ccc1OCC(=O)Nc1ccccc1C	-	-	.	-	-	.	.
Cc1cc(-c2csc(NC(=O)c3ccc(=O)[nH]c3)n2)c(C)n1Cc1ccco1	-	-	.	-	-	.	.
O=C1C(Cl)=C(Nc2ccc3cn[nH]c3c2)C(=O)c2ccccc21	-	-	.	90.6	-	79.0	28.5
N#Cc1ccc(C(C(=O)NCc2ccccc2)n2c(=O)c(-c3cc4ccccc4[nH]3)nc3ccccc32)cc1 (stereo not drawn)	-	-	.	58	.	54	72
O=C(C(=Cc1ccc(F)cc1)C(=O)c1ccccc1)c1ccccc1	-	-	.	29	.	-	-
CN(C)N1C(N)=C(C#N)C(c2ccc(F)cc2)C2=C1CCCC2=O (stereo not drawn)	-	-	.	-	-	.	.
COc1cc(NCCCC(C)N)c2ncccc2c1 (stereo not drawn)	-	-	-	-	-	.	.
O=C(NCc1ccc(F)cc1)c1ccc2c(c1)S(=O)(=O)c1ccccc1C2=O	-	-	.	-	-	.	.
O=C(CNC(=O)c1cccc([N+](=O)[O-])c1)OCCCC(=O)c1ccc(F)cc1	-	-	.	26	-	-	-
CCc1ccc(NC(=O)CCn2c(=O)c3cccn3c3ccccc32)cc1	-	-	.	-	-	.	.
CCOc1ccccc1C(=O)NCC(=O)N1CCN(Cc2ccc3c(c2)OCO3)CC1	-	-	.	-	-	.	.
CC(=O)n1cc(C(C[N+](=O)[O-])SCCN)c2ccccc21 (stereo not drawn)	-	-	-	-	-	.	.
COc1ccc(-c2ccc(C(=O)NCCN(C)C)c3occc23)c(C)c1	-	-	.	-	.	.	.
O=C(CC[C@H]1O[C@@H](n2ccc(=O)[nH]c2=O)[C@H](O)[C@@H]1O)N[C@H](Cc1ccccc1)C(=O)NCCCc1ccccc1	-	-	.	-	.	.	.
O=[N+]([O-])c1ccc(Sc2nc3ccccc3o2)c([N+](=O)[O-])c1	-	-	-	30	-	60	-
CC(C)(C)[C@H](N)C(=O)N[C@H]1CCC2C3CC=C4C[C@@H](O)CC[C@]4(C)C3CC[C@@]21C (stereo partly drawn)	-	-	.	21.4	-	21.5	-
CCOC(=O)c1c(SCCN2CCCC2)n(-c2ccccc2)c(=S)n(-c2ccccc2)c1=O	-	-	.	89	-	86	-
O=C(CCCN1C(=O)NC2(CCCC2)C1=O)Nc1ccc(Cl)c(S(=O)(=O)N2CCOCC2)c1	-	-	.	-	-	.	.
Cc1ccc(NN2C(=O)C=C(c3ccccc3)C2=O)cc1	-	-	-	84	.	86	-
CC(C)c1ccccc1NC(=S)NN(Cc1ccccc1)c1ccccc1	-	-	-	-	-	.	.
CCCC(=O)N1CCN(c2ccc(NC(=O)c3cc4ccccc4o3)cc2Cl)CC1	-	-	-	-	-	.	.
N#C/C(C(=O)Nc1ccc(Cl)cc1)=C(/S)Nc1ccccc1	-	-	.	26	-	24	-
CCOc1ccccc1C(=O)NCC(=O)NCC(C)(C)N1CCOCC1	-	-	.	29	-	-	-
